Screens (PubChem BioAssay)
Rows were chosen to be rich in hits. Some 0.95% of all compounds tested hit in one or more screens of this group.
Diaphorase inh = diaphorase inhibition or chemical oxidation counter-screen; hit rate 0.69% among 190,000; inhibition, % at 20 µM; diaphorase resazurin-to-resorufin fluorescence, NADH, 16 min; bacterial (C. kluyveri) enzyme, not human;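 active = primary screen inhibition at 20 µM above a set limit, cut at about 50% in these data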;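 note: plate controls were DMSO with full reaction for no effect and wells lacking NADH for full effect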
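Benchmarks: positive control wells lacking NADH, neutral wells with DMSO only. System: bacterial diaphorase enzyme (C. kluyveri). Input: 0.14 U/mL diaphorase, enzyme working solution. Detection: resorufin fluorescence, excitation 544 nm, emission 590 nm. Times: 16-min room-temperature incubation before reading.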
G6PDH CS = L. mesenteroides G6PDH inhibition counter-screen. inhibition, % at 5 µM. Purified L. mesenteroides G6PDH, diaphorase/resazurin coupled fluorescence, 45 min. AID 1020. hit rate 0.12% among 200,000; in the data active = inhibition above about 50%
p97 ATPase inh = inhibitors of human p97 ATPase; P55072; recombinant p97 ATPase, Kinase-Glo ATP luminescence, 3 h; inhibition, % at 8 µM; hit rate 0.42% among 220,000; in the data active = inhibition above about 15%;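 note: 0% = DMSO vehicle and 100% = wells lacking enzyme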
UBC9 SUMO inh = inhibitors of human SUMOylation (UBC9). HTRF SUMOylation assay, SAE1/SAE2 + UBC9, in vitro. inhibition, % at 35 µM. hit rate 0.36% among 290,000; in the data active = inhibition above about 50%, passing the limit was not always enough
Target sequence (P63279 whole entry, looked up): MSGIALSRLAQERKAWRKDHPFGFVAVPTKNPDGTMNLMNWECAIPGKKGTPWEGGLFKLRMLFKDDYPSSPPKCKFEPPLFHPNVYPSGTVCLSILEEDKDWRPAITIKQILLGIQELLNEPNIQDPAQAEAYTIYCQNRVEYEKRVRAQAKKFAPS
HKDC1 inhibitor = HKDC1 (human) hexokinase inhibition; recombinant HKDC1, G6PDH/diaphorase resazurin coupled fluorescence; hit rate 0.16% among 340,000; inhibition, % at 20 µM;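 active = inhibition above about 35% when tested at 20 µM, limit read from the data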;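 note: plate controls were DMSO wells with enzyme for no effect and DMSO wells lacking enzyme for full effect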
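Test system: recombinant HKDC1 (HK5) hexokinase enzyme, produced in-house; Amount: enzyme 5 µg/mL final; Buffer or medium: Tris pH 8.0 buffer with MgCl2, Tween-20, BSA, BME; Reagent: glucose and ATP substrates; Doses: 20 µM test compound, 1% DMSO; Incubation: 90 min reaction incubation at room temperature, dark; Detection: resorufin fluorescence at 613 nm.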
p97 inh conf = human p97 ATPase inhibition, confirmation; hit rate 44% among 760; inhibition, % at 8 µM; AID 1517; shares compounds with p97 ATPase inh; recombinant p97 ATPase, Kinase-Glo ATP luminescence;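 active = percent inhibition of p97 ATPase above a set limit, the primary screen's mean plus 3 SD, cut at about 15% in these data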;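 note: 0% = DMSO wells and 100% = wells lacking p97 protein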
* = called active by the depositor; · = no result shown.

SMILES	Diaphorase inh	G6PDH CS	p97 ATPase inh	UBC9 SUMO inh	HKDC1 inhibitor	p97 inh conf
COc1ccc2c(c1)cc(C(=O)N[C@@H](CCSC)C(=O)N1CCC(C(=O)O)CC1)n2C	·	·	·	10	1	·
O=c1cc2oc3cc(O)c(O)cc3c(-c3ccccc3O)c-2cc1O	·	·	29*	85*	31	36*
Oc1ccc(-c2csc(-c3cccnc3)n2)cc1O	·	·	8	2	6	·
N#C/C(=C/c1ccc(-c2ccc(C(=O)O)c(Cl)c2)o1)C(=O)NCC1CCCO1 (centres undefined)	20	6	27*	5	0	37*
O=C(Nc1ccncc1)c1sc2ccccc2c1Cl	16	2	0	10	-3	·
CN(C)c1cccc2c(S(=O)(=O)N3CCCC3)cccc12	·	·	·	51*	9	·
Cc1cc([N+](=O)[O-])ccc1-c1ccc(C2Nc3ccccc3C(=O)N2O)o1 (centres undefined)	68*	-1	7	25	17	·
O=C(O)CCc1ncc(C(F)(F)F)cc1Cl	2	0	3	6	-3	·
O=C(Sc1cccc2cccnc12)c1ccc(F)cc1	10	5	8	-50	·	·
O=c1[nH]c(/C(Cl)=C/c2cc(Cl)ccc2O)nc2cc(Cl)ccc12	12	-22	29*	-3	2	42*
CCOc1ccc(Br)cc1S(=O)(=O)N1CCC(C(N)=O)CC1	7	1	15*	21	0	7
Fc1cccc(F)c1/C=N/NC(=S)Nc1cccnc1	9	-3	-1	-1	-13	·
COc1ccc(NC(=O)c2cc(SC)ccc2Cl)cc1	9	-11	16*	-15	-2	4
COc1cccc(C(=O)NCc2ccc3c(c2)cc(C)n3C)c1	3	1	20*	-5	7	8
COc1ccc(N2C(=O)c3ccccc3C(C)(C)C2=O)cc1	·	·	·	4	-4	·
CC(C)N(C(=O)Nc1ccc2nsnc2c1)C(C)C	60*	52*	42*	100*	18	17*
N#CC1=C(N)NC(=S)C(C(N)=O)C1c1ccccc1F (centres undefined)	·	·	16*	16	16	6
O=C(O)C1C2C=CC(C2)C1C(=O)NCc1ccc(Cl)cc1Cl (centres undefined)	·	·	·	10	0	·
O=Cc1ccc(OCc2cccc(C(F)(F)F)c2)cc1O	5	5	15*	22	8	19*
O=C(O)CN1C(=O)/C(=C\c2cc(Br)ccc2OCc2ccccc2Cl)SC1=S	·	·	·	-11	17	·
O=c1[nH]c(/C(Cl)=C/c2c(F)cccc2Cl)nc2cc(Cl)ccc12	6	23	28*	-1	-4	35*
CNC(=S)N/N=C/c1c(C)c(C(=O)c2ccc(F)cc2)n2ccccc12	·	·	·	3	-2	·
Cc1ccc(-c2cc(C(=O)N(C)CC(=O)Nc3ccccc3Br)c3ccccc3n2)o1	·	·	·	·	2	·
O=C(NN1C(=O)/C(=C/C=C/c2ccco2)SC1=S)c1ccncc1	·	·	40*	·	34	11
Cc1cc2cccc(C)c2nc1SCC(=O)NNC(=O)c1ccco1	6	-4	3	2	-1	·
SMILES	Diaphorase inh	G6PDH CS	p97 ATPase inh	UBC9 SUMO inh	HKDC1 inhibitor	p97 inh conf
O=c1[nH]c(=S)[nH]c2nc(-c3ccccc3)cnc12	·	·	·	·	-1	·
Cc1[nH]c2ccccc2c1/C=N/NC(=O)c1cc(C(C)C)[nH]n1	·	·	17*	6	4	17*
CCCCCn1c(NC(=O)c2ccco2)c(S(=O)(=O)c2ccc(C)cc2)c2nc3ccccc3nc21	48	14	26*	·	5	10
Cc1[nH]c2ccccc2c1/C=N/NC(=O)c1cccs1	9	8	16*	11	-2	22*
Cc1nc2cc(-c3ccsc3-n3c(C)ccc3C)[nH]n2c(=O)c1Cl	64*	7	30*	41	15	10
Fc1ccccc1-c1nc(NCc2ccco2)c2ccccc2n1	1	-2	22*	4	-8	28*
O=C(CSc1ncnc2scc(-c3ccccc3)c12)Nc1ccc(C(=O)O)cc1	·	·	20*	8	0	17*
Cc1[nH][nH]c(=O)c1C(c1ccc(-c2cccc(Cl)c2)o1)c1c(C)[nH][nH]c1=O	·	·	36*	88	5	34*
Cc1ccc(C2(C)NC(=O)N(CC(=O)Nc3nc(-c4ccccn4)cs3)C2=O)cc1 (centres undefined)	·	·	·	·	8	·
COc1ccc(OC)c2sc(NC(=O)CCS(=O)(=O)c3ccccc3)nc12	·	·	19*	·	3	25*
Cc1ccc(S(=O)(=O)N2CCN(c3nn(C)c(=O)n(C)c3=O)CC2)cc1C	·	·	·	·	-8	·
CC(=O)c1cccc(NC(=O)C2C(c3ccccc3)C2(Cl)Cl)c1 (centres undefined)	26	1	28*	4	-1	32*
COc1ccc2[nH]cc(C(=O)CCl)c2c1	·	·	42*	15	15	46*
CCOC(=O)/C(C#N)=C/c1c[nH]c2ccccc12	10	9	1	0	-4	·
CCOC(=O)C(C)Oc1cccc2c(=O)n(CC(=O)Nc3cccc(OC)c3)ccc12 (centres undefined)	7	-13	-8	7	-4	·
COc1cc(CNc2ccccc2)c([N+](=O)[O-])cc1OC	·	·	·	19	16	·
N#C/C(=C/c1ccc(Br)o1)C(N)=S	·	·	35*	21	·	30*
Cc1[nH][nH]c(=O)c1C(c1ccc(-c2cccc(C(=O)O)c2)o1)c1c(C)[nH][nH]c1=O	26	24	19*	88*	-2	12
CCOC(=O)C1=C(c2ccccc2)NC(N)=NC1c1ccc(OCc2ccc(Cl)cc2)c(OC)c1 (centres undefined)	·	·	20*	-24	-7	28*
Nc1nc(N)c2cc(Sc3ccc4ccccc4c3)ccc2n1	·	·	15*	0	4	24*
CCOC(=O)CC(C#N)c1c[nH]c2ccccc12 (centres undefined)	6	-3	16*	0	0	9
COc1cccc(/C=C/C(=O)c2ccc3c(c2)OCCO3)c1OC	·	·	·	13	6	·
O=C1NCCCCC1NC1CC(=O)N(c2ccccc2)C1=O (centres undefined)	8	-5	17*	-2	-7	9
Cc1nn(-c2ccccc2)c(N2CCCC2)c1/C=N/NC(=O)c1ccccc1O	12	0	2	3	-8	·
CC1=C(C(=O)Nc2ccccc2C(=O)NC2CCCCC2)SCCO1	·	·	·	14	-3	·
O=C(O)c1ccccc1SCC(=O)N1c2ccccc2Sc2ccccc21	8	9	66*	2	2	-1
CCOC(=O)c1c(NC(=O)C2=COCCO2)sc2c1CCN(C(=O)OC)C2	·	·	·	·	0	·
